Laboratory results published in ChEMBL document CHEMBL1132284, “Potent, orally active GPIIb/IIIa antagonists containing a nipecotic acid subunit. Structure-activity studies leading to the discovery of RWJ-53308” (J Med Chem, 1999).

How the values were obtained:
Canis familiaris [1] = assay: Inhibitory activity tested in ex vivo (canine) against ADP-induced platelet aggregation at the dose of 10 mg/kg; format: functional, Canis lupus familiaris
Homo sapiens = species on record: Homo sapiens; assay: In vitro inhibitory potency against human gel filtered platelet (GFP) aggregation; format: functional
How it was run: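 Human gel-filtered platelets, aggregation induced by thrombin; IC50; n = 2.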

[2] = target: Integrin alpha-IIb/beta-3 (Homo sapiens, UniProt P05106+P08514); assay: In vitro inhibition of biotinylated fibrinogen binding to immobilized fibrinogen receptor.; format: protein-complex assay
How it was run: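 Binding of biotinylated fibrinogen to immobilized purified GPIIb/IIIa, solid phase; IC50; n = 2.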

Canis familiaris [3] = assay: Ex vivo duration of inhibition of ADP-induced canine platelet aggregation by 3 mg/kg.; format: functional, Canis lupus familiaris
How it was run: (§1)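 Fasted mongrel dogs (8–22 kg, n = 3) given compound orally by stomach tube in 10 mL water. Citrated cephalic-vein blood drawn pre-dose and at 30, 60, 90, 120, 180, 240, 360 min. PRP adjusted to 300 000/μL with PPP, warmed 2 min at 37 °C, and aggregated with 20 μM ADP, read as light transmission. Inhibition is drug versus vehicle; duration is time at ≥50% inhibition.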

Canis familiaris [4] = assay: Inhibitory activity tested in ex vivo (canine) against ADP-induced platelet aggregation at the dose of 1 mg/kg; format: functional, Canis lupus familiaris; how it was run: as §1

Chain of Integrin alpha-IIb/beta-3 (P05106 27-788 limits assumed): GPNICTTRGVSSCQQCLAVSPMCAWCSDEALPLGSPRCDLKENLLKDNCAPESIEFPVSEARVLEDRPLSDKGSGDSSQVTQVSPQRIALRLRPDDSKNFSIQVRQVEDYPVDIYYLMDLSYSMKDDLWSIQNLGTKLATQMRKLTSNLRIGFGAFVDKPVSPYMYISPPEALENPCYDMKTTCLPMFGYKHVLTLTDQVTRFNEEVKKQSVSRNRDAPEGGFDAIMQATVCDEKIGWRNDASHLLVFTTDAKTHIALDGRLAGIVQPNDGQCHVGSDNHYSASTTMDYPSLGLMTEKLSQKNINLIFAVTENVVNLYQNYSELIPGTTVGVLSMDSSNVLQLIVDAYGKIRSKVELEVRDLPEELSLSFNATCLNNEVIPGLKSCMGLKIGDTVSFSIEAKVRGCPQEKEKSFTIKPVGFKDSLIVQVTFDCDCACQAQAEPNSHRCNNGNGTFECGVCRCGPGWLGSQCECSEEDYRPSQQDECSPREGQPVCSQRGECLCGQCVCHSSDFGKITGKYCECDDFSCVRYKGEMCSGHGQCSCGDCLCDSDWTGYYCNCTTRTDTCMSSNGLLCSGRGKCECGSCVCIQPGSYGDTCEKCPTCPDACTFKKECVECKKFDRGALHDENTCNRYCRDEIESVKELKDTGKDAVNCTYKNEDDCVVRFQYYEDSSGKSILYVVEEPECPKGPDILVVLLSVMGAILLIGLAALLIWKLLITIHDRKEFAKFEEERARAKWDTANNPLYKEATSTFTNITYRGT
Chain of Integrin alpha-IIb/beta-3 (P08514 32-887 limits assumed): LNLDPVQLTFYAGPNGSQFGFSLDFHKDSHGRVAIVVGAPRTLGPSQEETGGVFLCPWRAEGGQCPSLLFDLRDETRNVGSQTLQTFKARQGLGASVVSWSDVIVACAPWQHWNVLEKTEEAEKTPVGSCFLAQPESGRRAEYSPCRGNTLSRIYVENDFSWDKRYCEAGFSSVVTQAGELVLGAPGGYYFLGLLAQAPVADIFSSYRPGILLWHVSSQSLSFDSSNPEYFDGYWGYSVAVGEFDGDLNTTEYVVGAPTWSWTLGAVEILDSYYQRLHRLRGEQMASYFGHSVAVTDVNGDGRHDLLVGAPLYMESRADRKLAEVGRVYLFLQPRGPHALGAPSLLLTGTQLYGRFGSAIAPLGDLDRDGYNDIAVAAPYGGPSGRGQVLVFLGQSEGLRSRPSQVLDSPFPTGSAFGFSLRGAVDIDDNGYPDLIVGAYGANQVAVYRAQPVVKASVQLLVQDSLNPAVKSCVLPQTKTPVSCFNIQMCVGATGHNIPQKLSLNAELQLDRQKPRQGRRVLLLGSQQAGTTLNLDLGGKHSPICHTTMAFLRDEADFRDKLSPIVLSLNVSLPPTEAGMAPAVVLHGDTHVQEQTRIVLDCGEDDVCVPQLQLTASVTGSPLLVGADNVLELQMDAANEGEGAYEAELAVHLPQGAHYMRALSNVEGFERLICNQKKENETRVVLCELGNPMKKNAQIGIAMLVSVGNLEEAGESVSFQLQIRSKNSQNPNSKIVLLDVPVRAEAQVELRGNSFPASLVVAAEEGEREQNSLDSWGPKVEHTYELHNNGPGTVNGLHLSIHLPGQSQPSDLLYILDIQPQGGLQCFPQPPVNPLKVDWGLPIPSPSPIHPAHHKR
Chain of Integrin alpha-IIb/beta-3 (P08514 891-1039 limits assumed): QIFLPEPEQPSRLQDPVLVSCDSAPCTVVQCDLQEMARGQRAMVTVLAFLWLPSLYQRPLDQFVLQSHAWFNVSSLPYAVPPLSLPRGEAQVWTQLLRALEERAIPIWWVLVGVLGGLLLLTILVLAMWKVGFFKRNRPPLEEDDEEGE

IC50 (Homo sapiens; Homo sapiens) [µM]	IC50 [2] [µM]	SMILES	Duration (Canis familiaris [3]) [min]	other results
0.84	0.00024	CN1CCC(CCC(=O)N2CCC[C@@H](C(=O)N[C@H](CC(=O)O)c3ccc4c(c3)OCO4)C2)CC1		Duration (Canis familiaris [1]): 120 min
0.04	0.0001	O=C(O)C[C@@H](NC(=O)[C@@H]1CCCN(C(=O)CCC2CCNCC2)C1)c1ccc(Cl)s1		
	0.014	O=C(O)CC(NC(=O)C1CCCN(C(=O)CCC2CCNCC2)C1)c1cncc(-c2cccc([N+](=O)[O-])c2)c1 (centres undefined)		
0.14	0.00058	O=C(O)C[C@H](NC(=O)[C@@H]1CCN(C(=O)/C=C/C2CCNCC2)C1)c1cccnc1	360	
	0.0018	O=C(O)CC(NC(=O)C1CCCN(C(=O)CCC2CCNCC2)C1)c1cncc(-c2ccccc2)c1 (centres undefined)		
	0.042	CC(C)(C)C#C[C@@H](CC(=O)O)NC(=O)[C@@H]1CCCN(C(=O)CCC2CCNCC2)C1		
	0.012	COc1ccccc1-c1cncc(C(CC(=O)O)NC(=O)C2CCCN(C(=O)CCC3CCNCC3)C2)c1 (centres undefined)		
8	0.0135	C[C@H](CC(=O)O)NC(=O)[C@@H]1CCCN(C(=O)CCC2CCNCC2)C1		
0.22	0.00034	O=C(O)C[C@H](NC(=O)[C@@H]1CCCN(C(=O)CCC2CCNCC2)C1)c1cnc(Cl)c(Cl)c1	150	
	0.003	O=C(O)CC(NC(=O)C1CCCN(C(=O)CCC2CCNCC2)C1)c1cccnc1 (centres undefined)		
	0.024	Cc1ccc(-c2cncc(C(CC(=O)O)NC(=O)C3CCCN(C(=O)CCC4CCNCC4)C3)c2)cc1 (centres undefined)		
41	0.0072	COC(=O)C[C@H](NC(=O)[C@@H]1CCCN(C(=O)CCC2CCNCC2)C1)c1cccnc1	60	
	0.036	O=C(O)CC(NC(=O)C1CCCN(C(=O)CCC2CCNCC2)C1)c1cncc(-c2cc3ccccc3o2)c1 (centres undefined)		
0.06	0.00036	O=C(O)C[C@@H](NC(=O)[C@@H]1CCCN(C(=O)CCC2CCNCC2)C1)c1cccnc1	360	
0.97	0.00037	O=C(O)C[C@@H](Cc1ccccc1)NC(=O)[C@@H]1CCCN(C(=O)CCC2CCNCC2)C1		
	0.0015	O=C(O)CC(NC(=O)C1CCCN(C(=O)CCC2CCNCC2)C1)c1cncc(-c2cccs2)c1 (centres undefined)		
0.6	0.0017	O=C(O)C[C@H](NC(=O)[C@H]1CN(C(=O)CCC2CCNCC2)CCN1)c1cccnc1		
0.16	0.00081	O=C(O)C[C@H](NC(=O)[C@@H]1CCCN(C(=O)/C=C/C2CCNCC2)C1)c1cccnc1	210	
36	0.048	CCOC(=O)C[C@@H](NC(=O)[C@@H]1CCCN(C(=O)CCC2CCNCC2)C1)c1ccc2c(c1)OCO2	<30	
11.8	0.0668	O=C(O)C[C@@H](NC(=O)[C@@H]1CCCN(C(=O)CCC2CCNCC2)C1)c1ncc(C(F)(F)F)cc1Cl	30	
0.08	0.00022	O=C(O)C[C@H](C#Cc1ccccc1)NC(=O)[C@@H]1CCCN(C(=O)CCC2CCNCC2)C1		Duration (Canis familiaris [4]): <30 min
	0.026	O=C(O)CC(NC(=O)C1CCCN(C(=O)CCC2CCNCC2)C1)c1cncc(-c2cccc3ccccc23)c1 (centres undefined)		
3.5	0.00029	O=C(O)C[C@@H](C#Cc1ccccc1)NC(=O)[C@@H]1CCCN(C(=O)CCC2CCNCC2)C1		
2.2	0.0038	O=C(C[C@H](NC(=O)[C@@H]1CCCN(C(=O)CCC2CCNCC2)C1)c1cccnc1)OCCC1CCCCC1	120	
0.35	0.00075	N=CN1CCC(CCC(=O)N2CCC[C@@H](C(=O)N[C@@H](CC(=O)O)c3cccnc3)C2)CC1	90	

IC50 (Homo sapiens; Homo sapiens) [µM]	IC50 [2] [µM]	SMILES	Duration (Canis familiaris [3]) [min]	other results
0.21	0.0179	O=C(N[C@H](Cc1ccccc1)[C@@H](O)C(=O)O)[C@@H]1CCCN(C(=O)CCC2CCNCC2)C1		
0.07	0.00052	O=C(O)C[C@H](NC(=O)[C@@H]1CCCN(C(=O)CCC2CCNCC2)C1)c1cncc(-c2ccccc2)c1		
	0.011	COc1ccc(-c2cncc(C(CC(=O)O)NC(=O)C3CCCN(C(=O)CCC4CCNCC4)C3)c2)cc1 (centres undefined)		
0.2	0.00037	O=C(O)C[C@H](NC(=O)[C@@H]1CCCN(C(=O)CCC2CCNCC2)C1)c1ccc(-c2ccsc2)nc1	150	
	0.011	COc1cccc(-c2cncc(C(CC(=O)O)NC(=O)C3CCCN(C(=O)CCC4CCNCC4)C3)c2)c1 (centres undefined)		
0.02	0.00021	O=C(O)C[C@H](NC(=O)[C@@H]1CCCN(C(=O)CCC2CCNCC2)C1)c1cncc(Br)c1	180	
1.6	0.0035	O=C(O)C(O)CNC(=O)[C@@H]1CCCN(C(=O)CCC2CCNCC2)C1 (some centres undefined)		
	0.0036	Nc1cccc(-c2cncc(C(CC(=O)O)NC(=O)C3CCCN(C(=O)CCC4CCNCC4)C3)c2)c1 (centres undefined)		
	0.057	O=C(O)CC(NC(=O)C1CCCN(C(=O)CCC2CCNCC2)C1)c1cncc(-c2ccc(Cl)s2)c1 (centres undefined)		
0.09	0.0038	COc1ncc([C@H](CC(=O)O)NC(=O)[C@@H]2CCCN(C(=O)CCC3CCNCC3)C2)cc1Cl	30	
	0.003	O=C(O)CC(NC(=O)C1CCCN(C(=O)CCC2CCNCC2)C1)c1cncc(Br)c1 (centres undefined)		
0.03	0.00024	C#Cc1cncc([C@H](CC(=O)O)NC(=O)[C@@H]2CCCN(C(=O)CCC3CCNCC3)C2)c1		
0.09	0.0001	O=C(O)C[C@@H](NC(=O)[C@@H]1CCCN(C(=O)CCC2CCNCC2)C1)c1cccs1		
0.03	0.00013	Cc1ccc([C@H](CC(=O)O)NC(=O)[C@@H]2CCCN(C(=O)CCC3CCNCC3)C2)cn1	210	
0.02	0.00014	O=C(O)C[C@H](NC(=O)[C@@H]1CCCN(C(=O)CCC2CCNCC2)C1)c1ccc(Cl)nc1	210	
0.03	0.00066	O=C(O)C[C@H](NC(=O)[C@@H]1CCCN(C(=O)CCC2CCNCC2)C1)c1cncc(CCc2ccccc2)c1	180	
0.04	0.00085	O=C(O)C[C@H](NC(=O)[C@@H]1CCCN(C(=O)CCC2CCNCC2)C1)c1cncc(C#Cc2ccccc2)c1		Duration (Canis familiaris [4]): <30 min
	0.002	O=C(O)CC(NC(=O)C1CCCN(C(=O)CCC2CCNCC2)C1)c1cncc(-c2ccsc2)c1 (centres undefined)		
	0.057	O=C(O)CC(NC(=O)C1CCCN(C(=O)CCC2CCNCC2)C1)c1cncc(-c2ccc3ccccc3c2)c1 (centres undefined)		
31	0.0056	CC(C)(C)C#C[C@H](CC(=O)O)NC(=O)[C@@H]1CCCN(C(=O)CCC2CCNCC2)C1		
0.27	0.0048	O=C(O)CCNC(=O)[C@@H]1CCCN(C(=O)CCC2CCNCC2)C1	120	
	0.00018	O=C(O)C[C@@H](NC(=O)[C@@H]1CCCN(C(=O)CCC2CCNCC2)C1)c1cnc2ccccc2c1 (stereo in doubt; 33)		
	0.00037	O=C(O)C[C@@H](NC(=O)[C@@H]1CCCN(C(=O)CCC2CCNCC2)C1)c1cnc2ccccc2c1 (stereo in doubt; 34)		IC50 (Homo sapiens): 1.2 µM
0.3	0.002	C#C[C@H](CC(=O)OCC)NC(=O)CCC(=O)Nc1ccc(C(=N)N)cc1 [XEMILOFIBAN]	>180	

SMILES	IC50 (Homo sapiens; Homo sapiens) [µM]	IC50 [2] [µM]	Duration (Canis familiaris [3]) [min]	other results
O=C(O)C[C@@H](NC(=O)[C@@H]1CCCN(C(=O)CCC2CCNCC2)C1)c1ccc2c(c1)OCO2	0.02	0.0005	180	
